Bioassay records from PubChem.
This is a sample that favours compounds with a hit; in the whole collection about 2.4% have one here.
Neddylation inh = cullin neddylation inhibition. P61081+Q13564. TR-FRET cullin neddylation, biochemical. inhibition, % at 25 µM. 360,000 tested, 0.58% active; in the data active means inhibition above about 36%
CSN inh = CSN deneddylation inhibition. Purified CSN, SCF-Nedd8-OG deneddylation, fluorescence polarization. 360,000 tested, 0.38% active. inhibition, % at 12.5 µM;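 active means pattern-corrected inhibition above about 35%, with an unprinted fluorescence ratio check between 0.5 and 1.5, limit read from the data, passing the limit was not always enough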;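 further: 0% = enzyme with substrate and 100% = substrate without enzyme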
Target sequence (Q92905 whole entry, looked up, one chain of several): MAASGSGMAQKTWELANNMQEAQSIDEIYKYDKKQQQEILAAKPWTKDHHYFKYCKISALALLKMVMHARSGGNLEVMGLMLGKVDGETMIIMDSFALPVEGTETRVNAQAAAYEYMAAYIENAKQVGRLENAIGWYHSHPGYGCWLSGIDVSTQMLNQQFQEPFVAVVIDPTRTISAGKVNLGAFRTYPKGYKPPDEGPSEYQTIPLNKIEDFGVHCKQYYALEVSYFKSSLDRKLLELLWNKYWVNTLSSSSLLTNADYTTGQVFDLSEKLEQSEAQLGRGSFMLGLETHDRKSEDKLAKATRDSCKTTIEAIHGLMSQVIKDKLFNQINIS
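Test system: purified human Csn5 enzyme expressed in HEK293T cells. Amount: 0.24 nM enzyme. Reagent: SCFSkp2-Nedd8OG substrate at 10 nM final. Schedule: 90 min incubation of compound, enzyme and substrate at room temperature. Detection: fluorescence polarization. Read-out: % inhibition of substrate cleavage by Csn5.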
HNF4A DNA FP = change in binding of human HNF4 alpha to DNA | P41235 | HNF4a-FITC DNA binding, fluorescence polarization, 1 h | activity change, % at 10 µM | 360,000 tested, 0.3% active | AID 1224865; in the data active means activity change above about 30%, passing the limit was not always enough
TPT1 inhibitor = inhibitors of Candida albicans tRNA 2'-phosphotransferase TPT1; inhibition, % at 5 µM; recombinant caTPT1, FP RNA substrate dephosphorylation; AID 1962; 300,000 tested, 0.81% active;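 active means inhibition above the mean of all tested compounds plus 3 SD, set per screening campaign, cut at about 24% in these data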;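 further: plate controls were DMSO alone for no effect and ferristatin control at 100 nM for full effect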
Rpn11 inh = Rpn11 (human) deubiquitinase inhibition; O00487; human 26S proteasome, Ub4-pepOG fluorescence polarization; 20S core pre-blocked with epoxomicin; inhibition, % at 20 µM; 360,000 tested, 0.59% active;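 active means inhibition at 20 µM, scaled to each plate's controls, above about 33%, limit read from the data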
Target sequence (O00487 whole entry, looked up): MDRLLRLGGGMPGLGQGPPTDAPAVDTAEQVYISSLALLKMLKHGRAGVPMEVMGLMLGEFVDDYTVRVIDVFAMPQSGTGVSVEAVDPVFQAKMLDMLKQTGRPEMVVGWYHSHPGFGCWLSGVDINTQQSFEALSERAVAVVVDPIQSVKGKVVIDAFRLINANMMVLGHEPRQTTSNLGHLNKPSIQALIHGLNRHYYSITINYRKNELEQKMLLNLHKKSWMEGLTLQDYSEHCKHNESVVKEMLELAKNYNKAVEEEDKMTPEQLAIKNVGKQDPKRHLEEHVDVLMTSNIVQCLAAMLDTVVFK
Rin1 Abl inh = inhibitors of human Rin1-Abl protein interaction; TR-FRET Rin1/Abl binding, biochemical; inhibition, % at 7.35 µM; 360,000 tested, 0.4% active; in the data active means inhibition above about 5%, passing the limit was not always enough
caTPT1 confirm = confirmation of Candida albicans TPT1 inhibitors | shares compounds with TPT1 inhibitor | recombinant caTPT1, fluorescence polarization, RNase T1 coupled | inhibition, % at 5 µM | 2,400 tested, 74% active | AID 2149;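 active means inhibition above the primary screen limit, the mean inhibition of all tested compounds plus 3 SD, cut at about 25% in these data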
RNase T1 inh = RNase T1 inhibition in TPT1 counter-screen. shares compounds with TPT1 inhibitor. RNase T1 cleavage, fluorescence polarization, 1536-well. inhibition, % at 5 µM. 2,400 tested, 83% active. AID 2153;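 active means inhibition above the solvent-only control well mean plus 3 SD, limit set per screening run, cut at about 23% in these data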;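 further: plate controls were DMSO wells with enzyme for no effect and wells without RNase T1 for full effect; inhibitors block cleavage so intact labeled substrate keeps polarization high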
Numbers without * were called inactive; x = not tested or not shown; + = active, no number.

SMILES | Neddylation inh | CSN inh | HNF4A DNA FP | TPT1 inhibitor | Rpn11 inh | Rin1 Abl inh | caTPT1 confirm | RNase T1 inh
O=C(OCc1ccccc1)N(CCF)c1cn(Cc2ccccc2)c(=O)n(Cc2ccccc2)c1=O | 5 | 0 | -2 | x | -5 | 7 | x | x
CCN(CC)c1ccc2cc(/C(N)=N/NC(=O)c3cccs3)c(=O)oc2c1 | x | x | x | 87* | x | x | 108* | 112*
Cc1cccc(C)c1N1C(=O)c2ccccc2NC(=O)C1C(=O)NCCc1ccccc1 (configuration not stated) | 13 | -1 | 2 | x | x | x | x | x
CCN1C(=O)c2cccc3c(S(=O)(=O)N4CCNCC4)ccc1c23 | x | 0 | 1 | x | 0 | -8 | x | x
Cc1nc(N2CCN(Cc3ccccc3)CC2)nc2c1CCC2 | 6 | 1 | 0 | 0 | -5 | 4 | x | x
O=C1CN(CC(=O)Nc2cccc(Cl)c2Cl)c2ccccc2N1 | 9 | 0 | 35* | 34* | x | -1 | 16 | 24*
Cc1ccc(-c2cn3nc(-c4ccccc4)c(-c4ccccc4)nc3n2)cc1 | 39 | 9 | -39 | 68* | -28 | -2 | 71* | 75*
COC(=O)C1CC(=O)c2ccsc2C1 (configuration not stated) | -1 | -1 | -3 | 64* | 4 | -4 | 1 | 4
COc1ccc(N=C2CC(C)(C)CC(=O)/C2=C(/O)c2ccccc2)cc1 | 7 | 2 | -2 | 2 | 0 | 0 | x | x
CSc1ccccc1C(=O)Nc1ccccc1C(=O)NC(C)C | -4 | 1 | -3 | -3 | -2 | -2 | x | x
Cc1cccc(C(CC(=O)N2CCCCC2)c2ccccc2)c1O (configuration not stated) | 6 | -2 | 2 | 0 | 5 | -3 | x | x
CC1=Nc2ccccc2/C1=C\c1nc(-c2ccc(F)cc2)oc1O | -7 | 3 | 14 | 93* | -11 | 1 | 96* | 102*
Cc1oc(C)c2c(=O)ccc3c(c12)OC(N)=C(C#N)C3c1ccccc1Cl (configuration not stated) | -2 | 31 | 8 | 29* | x | 3 | 48* | 56*
O=c1oc(=S)oc2c1[C@H](c1ccc(Cl)cc1)O[C@H](C1CC1)C2 | -2 | 1 | 3 | x | x | x | x | x
Cc1ccc2c(c1)c1c(n2CC2COC(C)(C)O2)C(=O)CCC1 (configuration not stated) | x | 0 | 1 | -2 | 6 | -2 | x | x
Clc1ccc(Cn2c(/C=C/c3ccco3)nc3ccccc32)cc1 | x | 30 | 25 | 29* | x | -2 | 34* | 46*
CCN1CCc2c(sc(NC(=O)c3ccc(C(=O)c4ccccc4)cc3)c2C(N)=O)C1 | -16 | 3 | 5 | 11 | 19 | -2 | x | x
CN1CCc2c(sc3c2C(=O)NC(c2ccc(-c4cccc(Cl)c4)o2)N3)C1 (configuration not stated) | 28 | 44* | 71* | 115* | x | -7 | 111* | 117*
COc1ccc(OC)c(C2=C/C(=C/c3ccccn3)C(=O)O2)c1 | 12 | 32 | 6 | 80* | x | 2 | 84* | 90*
CN(C)c1ccc(C=C2C(=O)OC(C)(C)OC2=O)cc1 | 0 | -2 | 5 | 6 | 3 | 2 | x | x
Cc1nc2ccc(N=NC3=C(O)CC(C)(C)CC3=O)cc2s1 | -41 | -3 | 4 | 4 | 14 | -7 | x | x
COCCN(C(=O)COC(=O)c1ccc2ccccc2c1)c1c(N)n(Cc2ccccc2)c(=O)[nH]c1=O | -14 | 4 | -1 | x | 5 | -1 | x | x
COC(=O)c1c([N+](=O)[O-])c(OC)c(OC)c(OC)c1[N+](=O)[O-] | -9 | -2 | 0 | 0 | 4 | 2 | x | x
Cc1cc(C)c2oc(C(=O)NC3CCS(=O)(=O)C3)cc(=O)c2c1 (configuration not stated) | 22 | 0 | 2 | -1 | -6 | -3 | x | x
CCOc1ccc(N2C(=O)CC(/C=C3/N(C)c4ccccc4C3(C)C)C2=O)cc1 (configuration not stated) | 1 | 5 | 4 | 25* | 15 | -1 | 18 | 26*
SMILES | Neddylation inh | CSN inh | HNF4A DNA FP | TPT1 inhibitor | Rpn11 inh | Rin1 Abl inh | caTPT1 confirm | RNase T1 inh
CCOc1ccc(-c2ccc(SCC(=O)NCC3CCCO3)nn2)cc1 (configuration not stated) | 21 | 1 | 0 | 6 | 0 | 0 | x | x
Cc1cccc(-c2cccc(NC(=O)C3CCCN(C(=O)c4csc(C)n4)C3)c2)c1 (configuration not stated) | 1 | -2 | 1 | -4 | 4 | 2 | x | x
CCOC(=O)c1sc(N2C(=O)C(O)=C(C(=O)c3ccco3)C2c2cccc([N+](=O)[O-])c2)nc1C (configuration not stated) | -12 | -1 | 1 | -6 | 2 | 5 | x | x
Cc1ccc2c(c1)C1(C(=O)N2C)N2CC3(C)CN1CC(C)(C2)C3=O (configuration not stated) | 4 | 0 | 4 | 64* | -6 | -3 | -1 | 0
CCN1C=C(Cc2ccc(OC)cc2)C2=C(C1)C(c1ccc(OC)cc1)C(C#N)=C(N)O2 (configuration not stated) | 0 | 11 | 8 | 44* | 29 | 1 | 27* | 35*
CCN(CC)C(=O)Cn1cnc2sc(C)c(S(=O)(=O)N3CCC(C)CC3)c2c1=O | 7 | 5 | -1 | 0 | 6 | 2 | x | x
CCN(CC)c1ccc(NC(=O)Cn2c(C(C)NC(=O)c3ccccc3)nc3ccccc32)cc1 (configuration not stated) | 7 | -16 | 1 | 53* | -4 | -3 | 8 | 11
CCOC(=O)C1C(=O)C=C(/C=C/c2ccc(N(C)C)cc2)CC1c1ccccc1 (configuration not stated) | -4 | 120 | 118 | 89* | x | -4 | 77* | 80*
Cn1c(CN2CCCC2)nc2cc(NC(=O)COc3ccc(Cl)cc3)ccc21 | 18 | 1 | -2 | 60* | 5 | 2 | 7 | 12
CCOC(=O)/C(=C/C=C1\Sc2cc(OCC)c(OCC)cc2N1CC)C(C)=O | -495 | -66 | -104 | + | x | -14 | 149* | 142*
CC(=O)C1=NN(c2ccccc2)C(c2cccs2)N1c1ccc(N(C)C)cc1 (configuration not stated) | -10 | 1 | 5 | -1 | -2 | -3 | x | x
CCOC(=O)C1CCN(C(=O)c2ccc(CNS(=O)(=O)c3ccc(OC)cc3)cc2)CC1 | -4 | -3 | 0 | 2 | -1 | 3 | x | x
CCN1c2ccccc2NC2C1C(C(C)=O)C(=O)N2c1ccc(Cl)cc1 (configuration not stated) | 8 | 25 | 45* | 60* | x | -3 | 76* | 85*
COc1ccccc1C(=O)Nc1nnc([C@H]2C[C@H](O)[C@@H](CO)O2)s1 | 5 | -2 | -9 | x | 3 | 2 | x | x
COc1ccc(C(=O)N2CCN(c3cccc(Cl)c3)CC2)cc1 | 4 | 5 | 1 | -4 | 0 | 4 | x | x
Nc1nonc1C(=O)N/N=C/c1cc(Br)ccc1O | x | x | x | 33* | x | x | 30* | 38*
O=C(N/N=C/c1ccc[nH]1)c1ccc(O)cc1 | 0 | 7 | 8 | 6 | 2 | 2 | x | x
